High-throughput results: PubChem BioAssay, Broad Institute
Hits are enriched below; roughly 3.1% of the tested compounds scored in any of these assays.
EWS-Fli inh: blocks EWS/Fli oncoprotein-driven transcription. AID 651661. A673 NR0B1-luciferase reporter, viability-normalised. 0.67% of 350,000 active. inhibition, % at 12.6 µM;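 active means mean inhibition of at least 50% after viability correction, with every replicate also passing that limit; inconclusive means mean reaches 50% but only one of two replicates passes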;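 further: firefly luciferase signal divided by Alamar Blue viability fluorescence both relative to DMSO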
PGC1a acetyl inh: PGC1a acetylation modulation, inhibitor mode; 0.17% of 350,000 active; U2OS PGC1a acetylation, AlphaScreen anti-acetyl-lysine; with virally co-expressed GCN5 acetyltransferase; inhibition, % at 15.6 µM;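 active means every replicate shows inhibition of at least 40%; inconclusive means mean inhibition at least 40% but some replicate below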
PAX8 reporter: inhibitors of PAX8 transcriptional activity in RMG-I cells; RMG-I TPO-luciferase reporter, SteadyGlo, 24 h; inhibition, % at 12.6 µM; 1.2% of 360,000 active;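 active means mean replicate inhibition at least 60% with every replicate also reaching 60%; inconclusive means only one of the two criteria is met; inactive means mean below 60% and not all replicates reaching 60%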;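 further: luciferase light reporting Pax8 driven TPO promoter activity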
FGF22 binding: binders of recombinant human FGF22 by thermal shift; Q9HCT0; SYPRO orange fluorescence; percent of sucrose octasulfate shift, DMSO zero; activity (Tm shift, normalised), % at 9.99 µM; 1.5% of 340,000 active;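 active means mean Tm shift, scaled 0 neutral to 100 positive control, at about 1.3% or above, every replicate too, limit read from the data; inconclusive means no clear call, values can overlap the other calls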
Target sequence (Q9HCT0 whole entry, looked up): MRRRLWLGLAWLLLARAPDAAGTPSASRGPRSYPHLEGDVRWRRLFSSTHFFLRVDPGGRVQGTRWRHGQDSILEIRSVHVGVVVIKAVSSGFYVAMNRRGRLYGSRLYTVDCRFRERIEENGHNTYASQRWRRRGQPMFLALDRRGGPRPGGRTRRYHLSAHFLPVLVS
FN deposition inh: fibronectin deposition inhibition; AH1F fibroblasts, Alexa488-fibronectin deposition fluorescence, overnight; inhibition, % at 12.6 µM; 0.086% of 350,000 active; AID 743247;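 active means mean inhibition across replicates of 30% or more, regardless of how many single replicates reach that level; inconclusive means mean under 30% yet at least half of replicates reach 30%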
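Measured by – fluorescence 485/525 nm · System – AH1F fibroblast monolayer, labelled fibronectin deposition · Amount – 10000 cells per well · Buffer or medium – serum-reduced DMEM (2% serum) · Doses – single dose, pinned · Also added – fluorescent fibronectin at 24 nM final · Schedule – 1 h cell attachment, overnight exposure to compound and label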
HIV Env fusion: blocks HIV Env-driven cell-cell fusion. inhibition, % at 12.3 µM. 1.1% of 360,000 active. AID 651610. HeLa-JRFL Env/CEM21 cell fusion, luciferase;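 active means mean replicate inhibition score of at least 50 and every replicate individually at or above 50; inconclusive means only one of the two criteria met; inactive means mean below 50 and not all replicates reaching 50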
Of the large screens only hits and unclear results are named; the others gave an inactive call; [ ] = dose if it differs, or a comment.

O=C1C(Nc2ccc(O)cc2)=C/C(=N/S(=O)(=O)c2cccs2)c2ccccc21	PAX8 reporter 100.6, HIV Env fusion 94.8 (no result: PGC1a acetyl inh)
COCCNC(=O)C[C@H]1C[C@@H]2c3cc(NS(C)(=O)=O)ccc3O[C@@H]2[C@@H](CO)O1	none
O=S(=O)(c1ccccc1F)N1CC[C@@H]2[C@H](CO)Nc3ccc(C4=CCCCC4)cc3[C@@H]21	PAX8 reporter 89.5 (no result: HIV Env fusion)
O=C(c1ccc(C(F)(F)F)cc1)C1CCCN(Cc2cccn2-c2ncccn2)C1 (centres undefined)	FGF22 binding 43.1 (no result: PGC1a acetyl inh)
CC(C)NC(=O)N(C)C[C@H]1OCCCC[C@@H](C)Oc2ccc(NS(=O)(=O)c3ccc(F)cc3)cc2C(=O)N([C@H](C)CO)C[C@@H]1C	none
COc1ccc(-c2ccc3c(c2)C2CC3CCN2Cc2ccc(OC(F)(F)F)cc2)cc1 (centres undefined)	FGF22 binding 43 (no result: PGC1a acetyl inh)
O=C(Cn1nc(-c2ccccc2)ccc1=O)Nc1ccc(NC(=O)c2ccccn2)cc1	FGF22 binding 44 (no result: PGC1a acetyl inh)
CC(C)c1ccc(Nc2nc(N3CCOCC3)nc(N3CCOCC3)n2)cc1	FGF22 binding 1.6 (no result: FN deposition inh)
CC(=O)N[C@@H]1CC[C@@H](CCNC(=O)C2CCCCC2)O[C@H]1CO	none (no result: EWS-Fli inh, FGF22 binding, FN deposition inh, HIV Env fusion)
Cc1cc(C)cc(Oc2cc(NC(=O)c3cn(C)nc3C)cc([N+](=O)[O-])c2)c1	HIV Env fusion 59.4 (no result: EWS-Fli inh, PAX8 reporter, FGF22 binding)
O=C1Nc2ccccc2Oc2cc([N+](=O)[O-])ccc21	FGF22 binding 43
O=c1c2ccc([N+](=O)[O-])cc2ncn1CCOc1cccc(Br)c1	FGF22 binding 43.0
COc1ccc2c3c([nH]c2c1)[C@@H](CO)N(C(=O)C1CCC1)CC31CN(S(C)(=O)=O)C1	none (no result: PAX8 reporter, FN deposition inh, HIV Env fusion)
Cc1cc(OCc2cc(C(=O)N3CCN(CC4CC4)CC3)no2)cc(C)c1Cl	none
COCCNC(=O)C(=O)N/N=C(\C)CC(=O)Nc1ccc2c(c1)OCO2	none (no result: PGC1a acetyl inh)
C[C@H](CO)N1C[C@H](C)[C@@H](CN(C)CC2CC2)Oc2c(NS(=O)(=O)c3cccs3)cccc2C1=O	none (no result: FN deposition inh)
CC(C)NC(=O)Nc1ccc2c(c1)CC(=O)N([C@@H](C)CO)C[C@@H](C)[C@H](CN(C)Cc1ccc(C(=O)Nc3ccccc3N)cc1)O2	none (no result: PAX8 reporter, FN deposition inh)
O=C(C[C@@H]1CC[C@@H](NC(=O)c2ccncc2)[C@H](CO)O1)NCCc1ccncc1	HIV Env fusion 62[16.7 µM]
C/C(N)=C(/C#N)C(=O)CSc1nc2ccccc2c(=O)n1Cc1ccc(F)cc1	HIV Env fusion 67
CC(C)NC(=O)Nc1ccc2c(c1)C(=O)N([C@@H](C)CO)C[C@@H](C)[C@H](CN(C)CC1CC1)OCCCC[C@@H](C)O2	none (no result: FN deposition inh)
Cc1cc(C)c(S(=O)(=O)/N=C2\C=C(NS(=O)(=O)c3ccccc3)C(=O)c3ccccc32)c(C)c1	none (no result: EWS-Fli inh, PGC1a acetyl inh)
COc1ccccc1-c1ccc2c(c1)O[C@@H](CN(C)CC1CC1)[C@@H](C)CN([C@@H](C)CO)S2(=O)=O	none (no result: PAX8 reporter, FGF22 binding, FN deposition inh)
Cn1nccc1C(=O)N/N=C/c1c(O)ccc2ccccc12	HIV Env fusion 65.8 (no result: PGC1a acetyl inh)
COc1ccc(/C=C/C(=O)OCC(=O)N2CC(=O)Nc3ccccc32)cc1	none (no result: EWS-Fli inh, FGF22 binding, FN deposition inh)
C[C@H](CO)N1C[C@H](C)[C@H](CN(C)Cc2ccc(C(F)(F)F)cc2)OCCCC[C@H](C)Oc2ccc(NC(=O)CCCN(C)C)cc2C1=O	EWS-Fli inh 68 (no result: FN deposition inh)
C[C@H](CO)N1C[C@H](C)[C@@H](CN(C)C(=O)Nc2ccc(C(F)(F)F)cc2)OCCCC[C@H](C)Oc2ccc(NS(=O)(=O)c3ccc(F)cc3)cc2C1=O	PAX8 reporter inconclusive, HIV Env fusion 69.8[16.7 µM]
O=C1OC(CN(Cc2ccccc2)Cc2ccccc2)CN1N=Cc1ccc([N+](=O)[O-])o1 (centres undefined)	HIV Env fusion 82.5
C[C@H](CO)N1C[C@H](C)[C@H](CN(C)S(=O)(=O)c2ccccc2)Oc2ccc(NC(=O)Cc3ccccc3)cc2CC1=O	HIV Env fusion 92[16.7 µM] (no result: FN deposition inh)
COc1cccc(-c2ccc3c(c2)[C@@H]2[C@@H](CCN2S(=O)(=O)c2ccccc2OC)[C@H](CO)N3C)c1	PAX8 reporter 84 (no result: HIV Env fusion)
O=C(N/C=C/n1cnc2cc(C(F)(F)F)ccc21)c1ccccc1F	FGF22 binding 44 (no result: PGC1a acetyl inh)
O=C(C[C@H]1CC[C@@H](NC(=O)c2ccc3c(c2)OCO3)[C@H](CO)O1)NCc1ccc(F)cc1	none (no result: FN deposition inh)
Cc1ccc(S(=O)(=O)c2ncccc2[N+](=O)[O-])cc1	PAX8 reporter 108.8 (no result: PGC1a acetyl inh)
O=C1Cc2c([nH]c3ccc([N+](=O)[O-])cc23)-c2ccccc2N1	HIV Env fusion 96 (no result: PGC1a acetyl inh, PAX8 reporter)
Cc1ccc(CNS(=O)(=O)c2ccc([N+](=O)[O-])cc2)cc1	none
COc1cc(OC)c(C(=O)OCC(=O)Nc2cc(C)on2)cc1OC	FGF22 binding 43
O=C1CN(C(=O)Cn2ncc(Cl)c(Cl)c2=O)c2ccccc2N1	PAX8 reporter 95.3
Cc1nn(C)c(C)c1/C=C(/C(=O)C(C)(C)C)n1cncn1	none
COc1ccccc1S(=O)(=O)N1CC[C@@H]2[C@H]1c1cc(-c3ccccc3)ccc1N(C)[C@H]2CO	none (no result: HIV Env fusion)
N#Cc1ccc(-c2ccc3c(c2)[C@H]2[C@H](CCN2C(=O)C2CCCC2)[C@@H](CO)N3)cc1	none (no result: PGC1a acetyl inh, PAX8 reporter, FGF22 binding, HIV Env fusion)
S=C(NCCCN1CCOCC1)N1CCN(c2nc(-c3ccccc3)cs2)CC1	none (no result: PGC1a acetyl inh)
Cc1cccc(OC(C)C(=O)OCC(=O)N2CCN(c3ccccc3)CC2)c1 (centres undefined)	FGF22 binding 43.6 (no result: PGC1a acetyl inh)
CCN(CC)S(=O)(=O)c1ccc(C(=O)NNC2=NS(=O)(=O)c3ccccc32)cc1	none
C[C@H](CO)N1C[C@H](C)[C@H](CN(C)C)Oc2ccc(NC(=O)Cc3cn(C)c4ccccc34)cc2C1=O	none (no result: EWS-Fli inh, FN deposition inh, HIV Env fusion)
C[C@@H]1CN([C@H](C)CO)C(=O)c2cc(NC(=O)Cc3ccccc3)ccc2O[C@@H](C)CCCCO[C@@H]1CN(C)Cc1ccccc1	none
Cc1cccc(NC(=O)CS(=O)(=O)c2cn(CC(=O)N3CCOCC3)c3ccccc23)c1	none
CNC(=O)c1ccsc1NC(=O)CCS(=O)(=O)c1ccccc1	FGF22 binding 43.2 (no result: PGC1a acetyl inh, FN deposition inh)
CC(C)c1nnc(NC(=O)CCS(=O)(=O)c2ccccc2)s1	PAX8 reporter inconclusive
CN(C)S(=O)(=O)c1cccc(C(=O)Nc2cc(Cl)cc(Cl)c2)c1	none (no result: EWS-Fli inh, FGF22 binding)
COc1ccc2c3c(n(C)c2c1)[C@H](CO)N(S(C)(=O)=O)CC31CCN(C(=O)C2CC2)CC1	none (no result: PGC1a acetyl inh, FN deposition inh, HIV Env fusion)
CCOC(=O)c1c2ccc(OCC(=O)NN)cc2n2ccccc12	FGF22 binding 43.4 (no result: PGC1a acetyl inh)
COc1ccc(S(=O)(=O)N2CC[C@@H]3[C@H](CO)N(C)c4ccc(-c5ccccc5F)cc4[C@@H]32)cc1	none (no result: HIV Env fusion)
C[C@@H]1CN([C@@H](C)CO)S(=O)(=O)c2ccc(-c3cccc(C(=O)N(C)C)c3)cc2O[C@H]1CN(C)C	none (no result: FN deposition inh)
CCOC(=O)C1=C(C)NC(=S)NC1c1ccsc1 (centres undefined)	FGF22 binding 43 (no result: PGC1a acetyl inh)
Cc1ccc(S(=O)(=O)N2[C@@H](c3ccc(F)cc3)C(C(=O)O)=CC[C@H]2c2ccc(Cl)cc2)cc1	FGF22 binding 1.6 (no result: PGC1a acetyl inh)
